The source made the active and inactive calls. No cut-off for these calls is given here.
Key:
[1] = system: Mus musculus; assay: Antinociceptive activity in Swiss albino mouse assessed as inhibition of acetic-acid induced abdominal writhing at 30 mg/kg, po administered prior to acetic-acid challenge measured after 30 mins relative to untreated-control; type: functional; conditions: Abdomen, 0.5 h
How it was run: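 Male Albino-Swiss mice (20-24 g), n = 6, were pretreated orally at 30 mg/kg in 5% ethyl acetate vehicle (5 mL/kg). Writhing was induced with 1.2% (v/v) acetic acid i.p. Writhes (abdominal contraction, body stretching, hind-limb extension) were counted for 30 min starting immediately after injection and compared with the control group. ANOVA/Bonferroni, P < 0.05.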

[2] = system: Mus musculus; assay: Antinociceptive activity in Swiss albino mouse assessed as increase in tail-flick latency at 30 mg/kg, po measured up to 120 mins relative to untreated-control; type: functional, organism-based; design: dose 30 mg/kg
How it was run: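 Male Albino-Swiss mice (20-24 g), n = 6 per group, given 30 mg/kg p.o. as a suspension in 5% ethyl acetate vehicle (5 mL/kg). Tail-flick latency was measured every 20 min: two pre-dose readings were averaged as baseline, then six post-dose readings. Results are expressed as % increase over baseline and as AUC from 20-120 min. ANOVA with Bonferroni test, P < 0.05.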

[3] = system: Mus musculus; assay: Neurotoxicity in Swiss albino mouse assessed as alteration in motor activity at 30 mg/kg, po administered 60 mins prior to testing measured for 5 mins by rotarod test relative to untreated-control; type: toxicity, organism-based; design: dose 30 mg/kg, route oral; conditions: in vivo
How it was run: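 Mice were trained twice the day before to stay 5 min on a rotarod turning at 10 rev/min. Twenty-four hours later they received 30 mg/kg p.o. or vehicle. Sixty minutes after dosing they were placed on the roller for 5 min, and the number of falls was recorded as the neurological deficit.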

[4] = system: Mus musculus; assay: Neurotoxicity in Swiss albino mouse assessed as alteration in motor activity at 30 mg/kg, po administered 60 mins prior to testing measured for 5 mins by open field test relative to untreated-control; type: toxicity, organism-based; design: dose 30 mg/kg, route oral; conditions: in vivo
How it was run: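 Male Albino-Swiss mice, n = 6, received 30 mg/kg p.o. or vehicle. Sixty minutes after dosing, each mouse was placed alone in a chamber whose floor was divided into 50 squares of 5 × 5 cm. Squares crossed were counted over 5 min.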

[5] = system: Mus musculus; assay: Toxicity in Swiss albino mouse assessed as disorientation up to 2000 mg/kg, po measured from 5 hrs post-dose to 14 days relative to untreated-control; type: organism-based; design: dose 2000 mg/kg, route oral; conditions: in vivo
How it was run: (§1)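 Acute toxicity followed WHO and OECD guidelines. Male Albino-Swiss mice received single oral doses increasing up to 2000 mg/kg. Behaviour (disorientation, hyperactivity, piloerection, hyperventilation) was observed from 5 h after dosing and then daily until day 14. LD50 was estimated by nonlinear regression of % deaths against dose.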

[6] = system: Mus musculus; assay: Toxicity in Swiss albino mouse assessed as hyperactivity up to 2000 mg/kg, po measured from 5 hrs post-dose to 14 days relative to untreated-control; type: organism-based; design: dose 2000 mg/kg, route oral; conditions: in vivo; how it was run: as §1
[7] = system: Mus musculus; assay: Toxicity in Swiss albino mouse assessed as piloerection up to 2000 mg/kg, po measured from 5 hrs post-dose to 14 days relative to untreated-control; type: organism-based; design: dose 2000 mg/kg, route oral; conditions: in vivo; how it was run: as §1
[8] = system: Mus musculus; assay: Toxicity in Swiss albino mouse assessed as hyperventilation up to 2000 mg/kg, po measured from 5 hrs post-dose to 14 days relative to untreated-control; type: organism-based; design: dose 2000 mg/kg, route oral; conditions: in vivo; how it was run: as §1
[9] = Toxicity in po dosed Swiss albino mouse; type: organism-based; conditions: in vivo
How it was run: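 Acute oral toxicity per WHO and OECD guidelines. Male Albino-Swiss mice (20–24 g), 6 per group, held at 20 ± 2 °C on a 12 h light/dark cycle. Given single oral doses rising to 2000 mg/kg, as a suspension in 5% ethyl acetate at 5 mL/kg. Behaviour watched from 5 h after dosing, then daily to day 14. LD50 from nonlinear regression of percent deaths against dose.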

[10] = system: Mus musculus; assay: Antinociceptive activity in mouse assessed as inhibition of acetic-acid induced abdominal writhing at 50 mg/kg administered 60 mins prior to acetic-acid challenge; type: functional; conditions: Abdomen

OC[C@H]1CCC[C@@H](c2cccc3ccccc23)O1 (relative stereo)
inhibition in vivo at 30 mg/kg [1]: 39.2%
Activity [2]: Active
Activity [3]: Non-toxic
Activity [4]: Non-toxic
Activity [5]: Non-toxic
Activity [6]: Non-toxic
Activity [7]: Non-toxic
Activity [8]: Non-toxic
LD50 [9]: > 2000 mg/kg

O=C(O)[C@H]1C[C@@H](Cl)C[C@@H](c2cccc3ccccc23)O1 (relative stereo)
inhibition in vivo at 30 mg/kg [1]: 54.4%
Activity [2]: inactive
Activity [3]: Non-toxic
Activity [4]: Non-toxic
Activity [5]: Non-toxic
Activity [6]: Non-toxic
Activity [7]: Non-toxic
Activity [8]: Non-toxic
LD50 [9]: > 2000 mg/kg

OC[C@H]1C[C@@H](Cl)C[C@@H](c2cccc3ccccc23)O1 (relative stereo)
inhibition in vivo at 30 mg/kg [1]: 87.5%
Activity [2]: Active
Activity [3]: Non-toxic
Activity [4]: Non-toxic
Activity [5]: Non-toxic
Activity [6]: Non-toxic
Activity [7]: Non-toxic
Activity [8]: Non-toxic
LD50 [9]: > 2000 mg/kg

OC[C@H]1CCC[C@@H](c2ccc3ccccc3c2)O1 (relative stereo)
inhibition in vivo at 30 mg/kg [1]: 55.7%
Activity [2]: Active
Activity [3]: Non-toxic
Activity [4]: Non-toxic
Activity [5]: Non-toxic
Activity [6]: Non-toxic
Activity [7]: Non-toxic
Activity [8]: Non-toxic
LD50 [9]: > 2000 mg/kg

CC[C@@H]1CCC[C@H](C(=O)O)O1 (racemic)
inhibition in vivo at 30 mg/kg [1]: 14.1%
Activity [2]: Active
inhibition in vivo at 50 mg/kg [10]: 15%
Activity [3]: Non-toxic
Activity [4]: Non-toxic
Activity [5]: Non-toxic
Activity [6]: Non-toxic
Activity [7]: Non-toxic
Activity [8]: Non-toxic
LD50 [9]: > 2000 mg/kg

OC[C@H]1C[C@@H](Cl)C[C@@H](c2ccc3ccccc3c2)O1 (relative stereo)
inhibition in vivo at 30 mg/kg [1]: 46.6%
Activity [2]: Active
Activity [3]: Non-toxic
Activity [4]: Non-toxic
Activity [5]: Non-toxic
Activity [6]: Non-toxic
Activity [7]: Non-toxic
Activity [8]: Non-toxic
LD50 [9]: > 2000 mg/kg

O=C(O)[C@H]1C[C@@H](Cl)C[C@@H](c2ccc3ccccc3c2)O1 (relative stereo)
inhibition in vivo at 30 mg/kg [1]: 28.1%
Activity [2]: Active
Activity [3]: Non-toxic
Activity [4]: Non-toxic
Activity [5]: Non-toxic
Activity [6]: Non-toxic
Activity [7]: Non-toxic
Activity [8]: Non-toxic
LD50 [9]: > 2000 mg/kg

CC(C)C(=O)OC[C@H]1C[C@@H](Cl)C[C@@H](c2cccc3ccccc23)O1 (relative stereo)
inhibition in vivo at 30 mg/kg [1]: 38.4%
Activity [2]: Active
Activity [3]: Non-toxic
Activity [4]: Non-toxic
Activity [5]: Non-toxic
Activity [6]: Non-toxic
Activity [7]: Non-toxic
Activity [8]: Non-toxic
LD50 [9]: > 2000 mg/kg

O=C(O)[C@H]1CCC[C@@H](c2ccc3ccccc3c2)O1
inhibition in vivo at 30 mg/kg [1]: 43.1%
Activity [2]: Active
Activity [3]: Non-toxic
Activity [4]: Non-toxic
Activity [5]: Non-toxic
Activity [6]: Non-toxic
Activity [7]: Non-toxic
Activity [8]: Non-toxic
LD50 [9]: > 2000 mg/kg

CC(C)C(=O)OC[C@H]1C[C@@H](Cl)C[C@@H](c2ccc3ccccc3c2)O1 (relative stereo)
inhibition in vivo at 30 mg/kg [1]: 44.4%
Activity [2]: Active
Activity [3]: Non-toxic
Activity [4]: Non-toxic
Activity [5]: Non-toxic
Activity [6]: Non-toxic
Activity [7]: Non-toxic
Activity [8]: Non-toxic
LD50 [9]: > 2000 mg/kg

O=C(O)[C@H]1CCC[C@@H](c2cccc3ccccc23)O1 (relative stereo)
inhibition in vivo at 30 mg/kg [1]: 49%
Activity [2]: Active
Activity [3]: Non-toxic
Activity [4]: Non-toxic
Activity [5]: Non-toxic
Activity [6]: Non-toxic
Activity [7]: Non-toxic
Activity [8]: Non-toxic
LD50 [9]: > 2000 mg/kg

From ChEMBL document CHEMBL2150887, “Design, Prins-cyclization reaction promoting diastereoselective synthesis of 10 new tetrahydropyran derivatives and in vivo antinociceptive evaluations” (Eur J Med Chem, 2012)
